Experimental data from ChEMBL document CHEMBL3352347, “ΔF508-CFTR correctors: synthesis and evaluation of thiazole-tethered imidazolones, oxazoles, oxadiazoles, and thiadiazoles” (Bioorg Med Chem Lett, 2014).

Assays:
[1] = target: Cystic fibrosis transmembrane conductance regulator (Homo sapiens, UniProt P13569, F508DEL); experiment: (§1) Activity of human CFTR F508 deletion mutant expressed in FRT cells assessed as potentiation of genistein-induced iodine ion influx after 24 hrs by YFP-H148Q/I152L fluorescent quenching assay; assay type: cell-based
How it was run: (§2)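 FRT cells co-expressing human ΔF508-CFTR and the iodide-sensitive YFP-H148Q/I152L sensor were incubated 24 h with each compound. Iodide influx, used as a chloride surrogate, was then read from the kinetics of YFP quenching after iodide addition, with cells stimulated by a cAMP agonist plus genistein. Corrector activity was derived from influx versus concentration data.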

[2] = target: Cystic fibrosis transmembrane conductance regulator (Homo sapiens, UniProt P13569); experiment: as §1; assay type: cell-based; details: frt; how it was run: as §2
Chain of Cystic fibrosis transmembrane conductance regulator (Homo sapiens, UniProt P13569) (P13569 as listed by the source): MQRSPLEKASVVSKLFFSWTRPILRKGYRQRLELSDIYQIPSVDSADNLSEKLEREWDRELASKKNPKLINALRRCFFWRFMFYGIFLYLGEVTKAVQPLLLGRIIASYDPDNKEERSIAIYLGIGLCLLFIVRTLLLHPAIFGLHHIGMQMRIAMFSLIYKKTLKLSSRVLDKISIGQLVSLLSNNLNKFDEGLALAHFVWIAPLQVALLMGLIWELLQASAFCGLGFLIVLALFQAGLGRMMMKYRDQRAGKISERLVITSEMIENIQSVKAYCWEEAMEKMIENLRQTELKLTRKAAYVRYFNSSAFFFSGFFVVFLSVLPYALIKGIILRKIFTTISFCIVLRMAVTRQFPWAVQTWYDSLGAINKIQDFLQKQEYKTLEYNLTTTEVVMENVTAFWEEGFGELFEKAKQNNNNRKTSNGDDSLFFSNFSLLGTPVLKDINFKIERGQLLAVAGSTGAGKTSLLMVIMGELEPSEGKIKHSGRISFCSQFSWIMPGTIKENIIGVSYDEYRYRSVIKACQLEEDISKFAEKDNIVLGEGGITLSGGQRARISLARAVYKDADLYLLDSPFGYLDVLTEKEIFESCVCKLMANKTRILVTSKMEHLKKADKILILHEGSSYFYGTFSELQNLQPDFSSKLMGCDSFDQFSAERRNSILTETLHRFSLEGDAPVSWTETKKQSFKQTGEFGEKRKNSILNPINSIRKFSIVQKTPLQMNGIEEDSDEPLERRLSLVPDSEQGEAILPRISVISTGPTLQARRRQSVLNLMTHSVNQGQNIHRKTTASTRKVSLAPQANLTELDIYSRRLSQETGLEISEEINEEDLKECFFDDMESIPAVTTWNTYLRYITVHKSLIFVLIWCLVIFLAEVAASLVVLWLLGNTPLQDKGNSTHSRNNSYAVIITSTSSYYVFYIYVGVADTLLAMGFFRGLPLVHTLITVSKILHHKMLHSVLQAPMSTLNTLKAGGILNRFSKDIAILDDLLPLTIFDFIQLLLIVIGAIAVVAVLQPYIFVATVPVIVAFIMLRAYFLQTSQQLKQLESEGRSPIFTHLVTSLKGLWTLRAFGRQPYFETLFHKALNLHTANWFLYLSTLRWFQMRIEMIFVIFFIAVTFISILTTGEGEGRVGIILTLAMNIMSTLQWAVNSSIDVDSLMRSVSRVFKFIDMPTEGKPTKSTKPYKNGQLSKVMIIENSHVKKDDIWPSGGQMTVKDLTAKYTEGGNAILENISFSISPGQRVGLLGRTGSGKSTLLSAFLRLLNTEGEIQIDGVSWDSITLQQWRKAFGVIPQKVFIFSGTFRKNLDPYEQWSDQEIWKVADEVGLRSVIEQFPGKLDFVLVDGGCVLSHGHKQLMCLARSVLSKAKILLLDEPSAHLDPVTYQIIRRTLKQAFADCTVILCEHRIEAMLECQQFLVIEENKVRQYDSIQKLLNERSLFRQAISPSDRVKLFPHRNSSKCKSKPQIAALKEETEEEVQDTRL

Chain of Cystic fibrosis transmembrane conductance regulator (Homo sapiens, UniProt P13569, F508DEL) (P13569 as listed by the source): as above

EC50 [1]	EC50 [2]	Structure (SMILES)
870 nM	–	COc1ccc(Cl)cc1Nc1nc(-c2sc(NC(=O)C(C)(C)C)nc2C)cs1
–	Not Active	COc1ccc(Cl)cc1-n1cc(-c2sc(NC(=O)C(C)(C)C)nc2C)[nH]c1=O
740 nM	–	COc1ccc(Cl)cc1Nc1ncc(-c2sc(NC(=O)C(C)(C)C)nc2C)o1
660 nM	–	COc1ccc(Cl)cc1Nc1nnc(-c2csc(NC(=O)C(C)(C)C)n2)o1
–	Not Active	COc1ccc(Cl)cc1Nc1nnc(-c2csc(NC(=O)C(C)(C)C)n2)s1
590 nM	–	COc1ccc(Cl)cc1Nc1nc(-c2nnc(NC(=O)C(C)(C)C)o2)cs1
–	Not Active	COc1ccc(Cl)cc1Nc1nc(C)c(-c2csc(NC(=O)C(C)(C)C)n2)s1
